Non-standard residues stand in square brackets, D forms with d. Residues, ends and D or L forms follow the SMILES beside them. *: point of attachment. NH(CH2CH2O)11C2H4NHBiotinyl = O=C(CCCC[C@@H]1SC[C@@H]2NC(=O)N[C@@H]21)NCCOCCOCCOCCOCCOCCOCCOCCOCCOCCOCCOCCN*; Lys(iBu,2-norbornyl) = CC(C)CN(CCCC[C@H](N)C(=O)O)C1CC2CCC1C2; Lys(Me,2-norbornyl) = CN(CCCC[C@H](N)C(=O)O)C1CC2CCC1C2; Nva(5-morpholino) = N[C@@H](CCCN1CCOCC1)C(=O)O; Benzoyl(4-tBu) = CC(C)(C)c1ccc(C(=O)*)cc1; Gly(cBu) = N[C@H](C(=O)O)C1CCC1
Key:
[1] = biological target: T1, CDYL2 (Homo sapiens, UniProt Q8N8U2); experiment: TR-FRET competitive displacement assay; type: binding
T1 sequence (Q8N8U2 1-75): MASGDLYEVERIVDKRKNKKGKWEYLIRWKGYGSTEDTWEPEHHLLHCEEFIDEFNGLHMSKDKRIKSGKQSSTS

[2] = biological target: T2, CBX8 (Mus musculus, UniProt Q9QXV1); experiment: CBX8 GFP reporter assay in mESCs; type: cell-based; conditions: 48 h, result in words
T2 sequence (Q9QXV1 1-362): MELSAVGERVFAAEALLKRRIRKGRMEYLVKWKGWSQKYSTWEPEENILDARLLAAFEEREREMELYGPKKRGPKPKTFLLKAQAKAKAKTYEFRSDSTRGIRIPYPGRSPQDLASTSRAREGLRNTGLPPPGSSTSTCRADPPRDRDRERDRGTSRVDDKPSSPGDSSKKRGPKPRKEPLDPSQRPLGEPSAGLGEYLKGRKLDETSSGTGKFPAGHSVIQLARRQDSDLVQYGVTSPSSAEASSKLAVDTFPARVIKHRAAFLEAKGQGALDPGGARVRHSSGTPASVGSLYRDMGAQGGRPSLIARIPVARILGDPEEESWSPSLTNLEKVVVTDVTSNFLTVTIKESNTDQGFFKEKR
Method in brief: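 Mouse ESC reporter line carrying 12xZFHD1, 4xGAL4 and 7xTetO sites upstream of a Puromycin-GFP gene, made by recombinase-mediated cassette exchange. Cells grown feeder-free in high-glucose DMEM with 13.5% FBS and LIF. 2,000 cells/well seeded onto compound in triplicate: 10-point 2-fold series, or for ester analogues 15-point 1.5-fold series with 0.06% DMSO final. 48 h at 37°C. GFP read by flow cytometry on gated live single cells.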

[3] = system: mESCs; experiment: CellTiter-Glo cell viability assay; type: cell-based, mouse; conditions: 48 h, result in words
Method in brief: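 mESCs plated at 5,000 cells/well onto a ten-point 1:2 compound dilution series in mESC medium. 48 h at 37°C, 5% CO2. Lysed with CellTiter-Glo reagent; luminescence read after 15 min at room temperature in dim light.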

[4] = biological target: T3, CBX7 (Mus musculus, UniProt Q8VDS3); experiment: CBX7 GFP reporter assay in mESCs; type: cell-based; conditions: result in words
T3 sequence (Q8VDS3 1-158): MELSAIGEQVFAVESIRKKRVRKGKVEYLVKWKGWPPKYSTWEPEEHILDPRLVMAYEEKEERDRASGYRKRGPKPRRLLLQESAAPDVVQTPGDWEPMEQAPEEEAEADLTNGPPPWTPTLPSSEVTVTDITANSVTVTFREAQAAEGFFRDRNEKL

[5] = system: CBX2, CBX6, and CBX7; experiment: ChIP-qPCR at endogenous Polycomb target genes; type: cell-based, mouse; conditions: 20 μM, wild-type mESCs (absence of CBX8)
[6] = biological target: T4, 274 purified Kme readers (Homo sapiens, UniProt O00257); experiment: Protein domain microarray; type: binding; conditions: 1 μM, qualitative
T4 sequence (O00257 1-69): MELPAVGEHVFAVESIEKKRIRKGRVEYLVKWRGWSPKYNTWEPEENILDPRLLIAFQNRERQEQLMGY

[7] = biological target: T5, 274 purified Kme readers (Homo sapiens, UniProt O95503); experiment: Protein domain microarray; type: binding; conditions: 1 μM, qualitative
T5 sequence (O95503 1-69): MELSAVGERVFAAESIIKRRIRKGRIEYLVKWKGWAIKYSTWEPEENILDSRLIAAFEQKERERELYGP

[8] = biological target: T6, 274 purified Kme readers (Homo sapiens, UniProt O95931); experiment: Protein domain microarray; type: binding; conditions: 1 μM, qualitative
T6 sequence (O95931 1-69): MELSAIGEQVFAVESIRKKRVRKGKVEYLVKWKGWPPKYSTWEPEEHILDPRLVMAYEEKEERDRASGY

[9] = biological target: 274 purified Kme readers (Homo sapiens, UniProt P45973); experiment: Protein domain microarray; type: binding; conditions: 1 μM, qualitative
[10] = biological target: 274 purified Kme readers (Homo sapiens, UniProt P83916); experiment: Protein domain microarray; type: binding; conditions: 1 μM, qualitative
[11] = biological target: 274 purified Kme readers (Homo sapiens, UniProt Q13185); experiment: Protein domain microarray; type: binding; conditions: 1 μM, qualitative
[12] = biological target: T7, 274 purified Kme readers (Homo sapiens, UniProt Q14781); experiment: Protein domain microarray; type: binding; conditions: 1 μM, qualitative
T7 sequence (Q14781 1-70): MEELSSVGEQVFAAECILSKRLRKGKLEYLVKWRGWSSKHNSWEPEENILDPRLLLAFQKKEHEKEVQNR

[13] = biological target: T8, 274 purified Kme readers (Homo sapiens, UniProt Q8N8U2); experiment: Protein domain microarray; type: binding; conditions: 1 μM, qualitative
T8 sequence (Q8N8U2 1-67): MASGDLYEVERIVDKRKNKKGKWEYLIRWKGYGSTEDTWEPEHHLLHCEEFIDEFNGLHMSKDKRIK

[14] = biological target: T9, 274 purified Kme readers (Homo sapiens, UniProt Q9HC52); experiment: Protein domain microarray; type: binding; conditions: 1 μM, qualitative
T9 sequence (Q9HC52 1-69): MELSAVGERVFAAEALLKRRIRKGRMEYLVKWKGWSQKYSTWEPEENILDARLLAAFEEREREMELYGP

Chain of 274 purified Kme readers (Homo sapiens, UniProt P45973) (P45973 1-78): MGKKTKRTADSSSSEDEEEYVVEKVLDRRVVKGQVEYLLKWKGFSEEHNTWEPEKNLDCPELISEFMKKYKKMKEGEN
Chain of 274 purified Kme readers (Homo sapiens, UniProt P83916) (P83916 1-79): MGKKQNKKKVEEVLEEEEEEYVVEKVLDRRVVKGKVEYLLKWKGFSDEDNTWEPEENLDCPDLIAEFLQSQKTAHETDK
Chain of 274 purified Kme readers (Homo sapiens, UniProt Q13185) (Q13185 1-88): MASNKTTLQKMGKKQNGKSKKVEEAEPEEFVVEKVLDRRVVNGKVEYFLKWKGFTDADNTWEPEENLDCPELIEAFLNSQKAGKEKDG

Row | SMILES | IC50 [1] [µM] | GFP reactivation / cellular activity in the CBX8 reporter assay [2] | cytotoxicity [3] | cellular activity in the CBX7 reporter cell line [4] | chromatin binding of CBX2, CBX6, and CBX7 [5] | binding to CBX4 on microarray [6] | binding to CBX6 on microarray [7] | binding to CBX7 on microarray [8] | binding to CBX5 on microarray [9] | binding to CBX1 on microarray [10] | binding to CBX3 on microarray [11] | binding to CBX2 CD on microarray [12] | binding to the CD of CDYL2 on microarray [13] | binding to CBX8 CD on microarray [14]
1 | COC(=O)[C@H](CO)NC(=O)[C@H](CCCCN(C)C1CC2CCC1C2)NC(=O)[C@H](CCCN1CCOCC1)NC(=O)[C@@H](NC(=O)[C@H](Cc1ccccc1)NC(=O)c1ccc(C(C)(C)C)cc1)C1CCC1 (stereo partly drawn) [Compound 38, Methyl N^6-(bicyclo[2.2.1]heptan-2-yl)-N^2-((S)-2-((S)-2-((S)-2-(4-(tert-butyl)benzamido)-3-phenylpropanamido)-2-cyclobutylacetamido)-5-morpholinopentanoyl)-N^6-methyl-L-lysyl-L-serinate] ({Benzoyl(4-tBu)}-F[Gly(cBu)][Nva(5-morpholino)][Lys(Me,2-norbornyl)]S-OMe) | 0.96 ± 0.14 | no cellular activity | no cytotoxicity up to 100 μM |  |  |  |  |  |  |  |  |  |  | 
2 | COC(=O)[C@H](CO)NC(=O)[C@H](CCCCN(CC(C)C)C1CC2CCC1C2)NC(=O)[C@H](CCCN1CCOCC1)NC(=O)[C@@H](NC(=O)[C@H](Cc1ccccc1)NC(=O)c1ccc(C(C)(C)C)cc1)C1CCC1 (stereo partly drawn) [Compound 34, Methyl N^6-(bicyclo[2.2.1]heptan-2-yl)-N^2-((S)-2-((S)-2-((S)-2-(4-(tert-butyl)benzamido)-3-phenylpropanamido)-2-cyclobutylacetamido)-5-morpholinopentanoyl)-N^6-isobutyl-L-lysyl-L-serinate] ({Benzoyl(4-tBu)}-F[Gly(cBu)][Nva(5-morpholino)][Lys(iBu,2-norbornyl)]S-OMe) | ~100 |  |  | no cellular activity | minimal effects on chromatin binding |  |  |  |  |  |  |  |  | 
3 | CC(C)CN(CCCC[C@H](NC(=O)[C@H](CCCN1CCOCC1)NC(=O)[C@@H](NC(=O)[C@H](Cc1ccccc1)NC(=O)c1ccc(C(C)(C)C)cc1)C1CCC1)C(=O)N[C@@H](CO)C(=O)NCCOCCOCCOCCOCCOCCOCCOCCOCCOCCOCCOCCNC(=O)CCCC[C@@H]1SC[C@@H]2NC(=O)N[C@@H]21)C1CC2CCC1C2 (stereo partly drawn) [Compound 39] ({Benzoyl(4-tBu)}-F[Gly(cBu)][Nva(5-morpholino)][Lys(iBu,2-norbornyl)]S-{NH(CH2CH2O)11C2H4NHBiotinyl}) |  |  |  |  |  | less strongly | less strongly | less strongly | did not display binding | did not display binding | did not display binding | bound strongly | weakly | bound strongly

Reference: paper PMC9035045 (Cell chemical biology, 2021)
